Measured values as given in ChEMBL document CHEMBL5108074 (J Med Chem, 2022).

How the values were obtained:
[1] = Apparent permeability of the compound across apical side to basolateral side in human Caco-2 cells incubated for 1 hr by LC-MS/MS analysis; conditions: caco-2, 1 h
[2] = target: Cathepsin G (Homo sapiens, UniProt P08311); assay: Inhibition of human Cathepsin G preincubated for 5 mins followed by substrate addition by fluorometer analysis
Summary of the method: (§1)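 Each protease (commercial, typically purified from human plasma) was preincubated with inhibitor for 5 min, then a fluorogenic substrate specific to that enzyme was added. Cleavage was followed kinetically by fluorometry. IC50 came from a four-parameter logistic fit to the normalized rate of fluorescence increase.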

[3] = target: T1, Cytochrome P450 1A2 (Homo sapiens, UniProt P05177); assay: Inhibition of CYP1A2 in human liver microsomes assessed as reduction in acetaminophen metabolite formation incubated for 30 mins in presence of NADPH by LC-MS/MS analysis; assay type: ADME, Microsome
T1 sequence (P05177 whole entry): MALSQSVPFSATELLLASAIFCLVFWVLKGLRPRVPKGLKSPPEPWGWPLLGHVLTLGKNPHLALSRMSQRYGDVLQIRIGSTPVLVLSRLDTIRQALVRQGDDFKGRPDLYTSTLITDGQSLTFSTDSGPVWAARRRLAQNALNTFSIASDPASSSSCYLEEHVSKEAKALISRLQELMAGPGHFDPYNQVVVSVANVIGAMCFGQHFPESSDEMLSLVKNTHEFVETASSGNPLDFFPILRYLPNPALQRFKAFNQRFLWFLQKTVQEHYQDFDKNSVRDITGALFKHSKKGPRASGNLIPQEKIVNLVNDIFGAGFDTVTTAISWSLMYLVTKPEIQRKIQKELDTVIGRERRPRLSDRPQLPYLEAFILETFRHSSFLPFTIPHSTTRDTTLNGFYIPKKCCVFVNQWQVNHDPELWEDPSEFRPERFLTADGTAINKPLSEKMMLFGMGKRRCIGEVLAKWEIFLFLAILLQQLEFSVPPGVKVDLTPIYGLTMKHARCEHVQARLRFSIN

[4] = target: Cytochrome P450 2D6 (Homo sapiens, UniProt P10635); assay: Inhibition of CYP2D6 in human liver microsomes assessed as reduction in dextrorphan metabolite formation incubated for 30 mins in presence of NADPH by LC-MS/MS analysis; assay type: ADME, Microsome
Cytochrome P450 2D6, sequence (P10635 whole entry): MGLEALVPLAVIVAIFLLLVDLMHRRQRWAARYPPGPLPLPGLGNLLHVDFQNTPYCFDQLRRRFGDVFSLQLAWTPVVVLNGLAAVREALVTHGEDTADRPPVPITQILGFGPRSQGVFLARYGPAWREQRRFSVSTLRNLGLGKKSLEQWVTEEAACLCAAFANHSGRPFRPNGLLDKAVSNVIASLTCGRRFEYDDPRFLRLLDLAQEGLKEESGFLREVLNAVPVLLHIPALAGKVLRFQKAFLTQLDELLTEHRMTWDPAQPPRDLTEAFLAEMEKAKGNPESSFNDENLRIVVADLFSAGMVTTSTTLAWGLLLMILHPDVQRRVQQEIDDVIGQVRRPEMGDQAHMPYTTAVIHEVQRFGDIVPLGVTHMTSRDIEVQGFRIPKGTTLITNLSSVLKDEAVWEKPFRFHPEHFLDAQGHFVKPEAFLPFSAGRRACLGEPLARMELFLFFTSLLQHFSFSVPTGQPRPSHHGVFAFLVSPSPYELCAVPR

[5] = target: Kallikrein-1 (Homo sapiens, UniProt P06870); assay: Inhibition of human KLK1 preincubated for 5 mins followed by substrate addition by fluorometer analysis
[6] = target: Coagulation factor XII (Homo sapiens, UniProt P00748); assay: Inhibition of human factor 12a preincubated for 5 mins followed by substrate addition by fluorometer analysis; summary of the method: as §1
Coagulation factor XII, sequence (P00748 20-372 limits assumed): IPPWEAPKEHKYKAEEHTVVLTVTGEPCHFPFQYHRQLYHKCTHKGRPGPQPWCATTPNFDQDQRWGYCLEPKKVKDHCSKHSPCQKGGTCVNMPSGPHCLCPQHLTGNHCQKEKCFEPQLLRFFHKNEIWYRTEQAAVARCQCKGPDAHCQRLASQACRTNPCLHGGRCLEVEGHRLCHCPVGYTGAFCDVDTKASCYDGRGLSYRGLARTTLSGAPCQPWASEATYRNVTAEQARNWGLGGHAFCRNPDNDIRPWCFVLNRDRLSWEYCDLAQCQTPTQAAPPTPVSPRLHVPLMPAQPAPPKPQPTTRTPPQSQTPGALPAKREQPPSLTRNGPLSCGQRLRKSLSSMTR
Coagulation factor XII, sequence (P00748 373-615 limits assumed): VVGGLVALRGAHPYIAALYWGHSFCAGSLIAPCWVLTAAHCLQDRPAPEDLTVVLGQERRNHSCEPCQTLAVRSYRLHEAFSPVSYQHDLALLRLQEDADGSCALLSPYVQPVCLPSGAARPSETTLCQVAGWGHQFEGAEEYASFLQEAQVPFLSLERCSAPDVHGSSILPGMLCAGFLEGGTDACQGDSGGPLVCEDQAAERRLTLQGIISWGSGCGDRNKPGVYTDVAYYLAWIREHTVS

[7] = target: T2, Cytochrome P450 3A4 (Homo sapiens, UniProt P08684); assay: Inhibition of CYP3A4 in human liver microsomes assessed as reduction in 6beta-hydroxymidazolam metabolite formation using midazolam as substrate incubated for 30 mins in presence of NADPH by LC-MS/MS analysis; assay type: ADME, Microsome
T2 sequence (P08684 whole entry): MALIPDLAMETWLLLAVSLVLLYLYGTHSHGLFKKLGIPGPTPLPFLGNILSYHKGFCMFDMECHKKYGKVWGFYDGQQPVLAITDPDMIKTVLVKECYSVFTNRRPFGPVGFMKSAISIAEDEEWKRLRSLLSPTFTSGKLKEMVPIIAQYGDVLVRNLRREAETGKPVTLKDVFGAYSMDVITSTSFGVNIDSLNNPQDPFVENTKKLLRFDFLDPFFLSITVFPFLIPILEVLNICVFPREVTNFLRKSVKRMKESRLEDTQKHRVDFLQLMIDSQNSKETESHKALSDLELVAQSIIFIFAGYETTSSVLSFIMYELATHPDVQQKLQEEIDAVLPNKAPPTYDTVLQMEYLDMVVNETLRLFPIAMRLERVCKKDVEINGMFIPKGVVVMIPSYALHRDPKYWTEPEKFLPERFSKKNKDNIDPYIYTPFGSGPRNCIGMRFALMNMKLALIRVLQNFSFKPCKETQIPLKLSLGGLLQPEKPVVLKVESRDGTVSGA

[8] = target: T2, Cytochrome P450 3A4; assay: Inhibition of CYP3A4 in human liver microsomes assessed as reduction in 6beta-hydroxytestosterone metabolite formation using testosterone as substrate incubated for 30 mins in presence of NADPH by LC-MS/MS analysis; assay type: ADME, Microsome
[9] = Thermodynamic solubility of the compound in FaSSIF at 1 mg/ml at pH 6.5 measured after 4 hrs; assay type: physicochemical; conditions: simulated gi fluid, pH 6.5, 4 h
Summary of the method: (§2)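 Compound (nominal 1 or 100 mg/mL as free base) added to biorelevant medium preheated to 37 °C: FaSSGF at pH 1.6 or FaSSIF at pH 6.5. Vortexed, then shaken 4 h at 37 °C (~500 rpm). Centrifuged at 15000g for 10 min at 37 °C. Supernatant diluted and quantified against calibration standards. Crystalline material used where stated.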

[10] = target: Cytochrome P450 2B6 (Homo sapiens, UniProt P20813); assay: Inhibition of CYP2B6 in human liver microsomes assessed as reduction in hydroxybupropion metabolite formation incubated for 30 mins in presence of NADPH by LC-MS/MS analysis; assay type: ADME, Microsome
Cytochrome P450 2B6, sequence (P20813 whole entry): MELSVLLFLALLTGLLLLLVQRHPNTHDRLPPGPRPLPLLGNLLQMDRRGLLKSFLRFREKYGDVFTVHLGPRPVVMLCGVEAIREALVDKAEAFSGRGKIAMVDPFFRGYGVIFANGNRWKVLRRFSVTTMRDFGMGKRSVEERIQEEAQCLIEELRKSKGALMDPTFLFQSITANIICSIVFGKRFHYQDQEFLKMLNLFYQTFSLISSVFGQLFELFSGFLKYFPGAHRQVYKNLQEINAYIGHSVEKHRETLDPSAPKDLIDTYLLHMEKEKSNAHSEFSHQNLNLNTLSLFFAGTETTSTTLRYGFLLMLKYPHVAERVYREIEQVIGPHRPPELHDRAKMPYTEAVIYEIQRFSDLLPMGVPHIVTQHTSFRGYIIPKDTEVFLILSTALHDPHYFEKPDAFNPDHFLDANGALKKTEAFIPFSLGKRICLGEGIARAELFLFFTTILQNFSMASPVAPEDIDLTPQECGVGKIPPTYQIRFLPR

[11] = Metabolic stability in human liver microsomes assessed as intrinsic clearance per mg of protein measured upto 60 mins in presence of NADPH regenerating system by LC-MS/MS analysis; assay type: ADME, Microsome; conditions: microsomes, 1 h
[12] = target: Cytochrome P450 2C9 (Homo sapiens, UniProt P11712); assay: Inhibition of CYP2C9 in human liver microsomes assessed as reduction in 4 hydroxy-diclofenac metabolite formation incubated for 30 mins in presence of NADPH by LC-MS/MS analysis; assay type: ADME, Microsome
Cytochrome P450 2C9, sequence (P11712 whole entry): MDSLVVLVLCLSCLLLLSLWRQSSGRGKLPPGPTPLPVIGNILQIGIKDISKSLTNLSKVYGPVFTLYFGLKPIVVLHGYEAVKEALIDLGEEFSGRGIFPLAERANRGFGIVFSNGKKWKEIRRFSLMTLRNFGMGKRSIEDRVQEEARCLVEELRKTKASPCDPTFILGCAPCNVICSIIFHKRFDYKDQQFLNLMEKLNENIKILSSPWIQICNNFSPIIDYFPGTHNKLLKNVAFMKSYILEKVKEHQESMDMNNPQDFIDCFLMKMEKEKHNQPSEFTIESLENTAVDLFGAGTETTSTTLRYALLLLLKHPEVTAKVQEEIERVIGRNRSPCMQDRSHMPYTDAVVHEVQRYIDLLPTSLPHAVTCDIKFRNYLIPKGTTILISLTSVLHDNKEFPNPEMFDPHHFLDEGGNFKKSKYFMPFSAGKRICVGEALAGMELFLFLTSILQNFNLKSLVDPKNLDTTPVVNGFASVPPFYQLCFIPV

[13] = Half life in Beagle dog at 1 mg/kg, po and 1 mg/kg, iv measured upto 24 hrs by LC-MS analysis; assay type: ADME, organism-based, Canis lupus familiaris; conditions: in vivo
[14] = target: Beta-secretase 1 (Homo sapiens, UniProt P56817); assay: Inhibition of human beta-secretase 1 preincubated for 5 mins followed by substrate addition by fluorometer analysis
Beta-secretase 1, sequence (P56817 whole entry): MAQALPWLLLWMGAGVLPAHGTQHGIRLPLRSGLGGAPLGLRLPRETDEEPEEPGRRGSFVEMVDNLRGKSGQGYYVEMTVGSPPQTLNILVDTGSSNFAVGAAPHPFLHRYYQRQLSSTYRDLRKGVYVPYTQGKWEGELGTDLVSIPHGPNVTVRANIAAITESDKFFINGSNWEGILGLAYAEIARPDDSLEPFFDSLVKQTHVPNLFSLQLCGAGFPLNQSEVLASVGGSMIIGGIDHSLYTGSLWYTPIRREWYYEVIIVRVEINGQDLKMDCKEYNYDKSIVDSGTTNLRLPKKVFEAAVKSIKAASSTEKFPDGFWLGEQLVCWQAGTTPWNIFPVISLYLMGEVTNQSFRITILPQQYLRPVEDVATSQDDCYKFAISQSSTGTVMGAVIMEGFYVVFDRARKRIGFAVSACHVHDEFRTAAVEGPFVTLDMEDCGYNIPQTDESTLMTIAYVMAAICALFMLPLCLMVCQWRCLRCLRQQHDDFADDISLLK

[15] = target: Plasminogen (Homo sapiens, UniProt P00747); assay: Inhibition of human plasmin preincubated for 5 mins followed by substrate addition by fluorometer analysis; summary of the method: as §1
Plasminogen, sequence (P00747 97-580 limits assumed): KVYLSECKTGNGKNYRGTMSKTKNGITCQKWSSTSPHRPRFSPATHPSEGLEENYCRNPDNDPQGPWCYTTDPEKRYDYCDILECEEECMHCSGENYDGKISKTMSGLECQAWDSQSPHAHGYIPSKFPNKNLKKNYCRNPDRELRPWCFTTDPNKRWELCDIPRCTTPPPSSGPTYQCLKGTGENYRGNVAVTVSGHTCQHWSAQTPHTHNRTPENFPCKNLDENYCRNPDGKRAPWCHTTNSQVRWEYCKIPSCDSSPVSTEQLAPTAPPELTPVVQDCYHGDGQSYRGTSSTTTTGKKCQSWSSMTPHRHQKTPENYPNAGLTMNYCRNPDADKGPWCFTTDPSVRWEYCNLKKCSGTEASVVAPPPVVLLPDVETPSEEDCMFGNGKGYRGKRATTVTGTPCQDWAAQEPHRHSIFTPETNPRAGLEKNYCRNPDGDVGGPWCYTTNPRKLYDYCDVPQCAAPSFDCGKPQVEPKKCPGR
Plasminogen, sequence (P00747 581-810 limits assumed): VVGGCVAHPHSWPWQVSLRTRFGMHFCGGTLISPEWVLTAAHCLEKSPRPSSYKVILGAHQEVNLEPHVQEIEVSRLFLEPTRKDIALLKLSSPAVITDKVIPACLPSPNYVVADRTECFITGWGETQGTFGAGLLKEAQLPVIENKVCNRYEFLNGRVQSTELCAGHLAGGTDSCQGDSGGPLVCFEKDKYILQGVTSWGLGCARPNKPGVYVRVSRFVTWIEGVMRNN

[16] = target: Renin (Homo sapiens, UniProt P00797); assay: Inhibition of human renin preincubated for 5 mins followed by substrate addition by fluorometer analysis
Renin, sequence (P00797 whole entry): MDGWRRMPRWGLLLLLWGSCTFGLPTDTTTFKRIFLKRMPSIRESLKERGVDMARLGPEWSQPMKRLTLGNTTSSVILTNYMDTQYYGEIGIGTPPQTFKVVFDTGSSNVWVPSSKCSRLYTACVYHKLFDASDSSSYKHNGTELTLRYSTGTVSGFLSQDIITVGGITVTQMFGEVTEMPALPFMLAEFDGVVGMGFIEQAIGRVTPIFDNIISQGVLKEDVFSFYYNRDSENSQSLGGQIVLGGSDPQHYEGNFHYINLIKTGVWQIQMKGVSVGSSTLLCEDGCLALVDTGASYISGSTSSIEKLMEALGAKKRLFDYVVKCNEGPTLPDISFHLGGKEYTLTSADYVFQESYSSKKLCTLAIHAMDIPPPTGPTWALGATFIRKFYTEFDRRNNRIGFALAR

[17] = Clearance in Beagle dog blood at 1 mg/kg, iv measured upto 24 hrs by LC-MS analysis; assay type: ADME, organism-based, Canis lupus familiaris; conditions: whole blood
[18] = target: Cytochrome P450 2C8 (Homo sapiens, UniProt P10632); assay: Inhibition of CYP2C8 in human liver microsomes assessed as reduction in 6 alpha-hydroxypaclitaxel metabolite formation incubated for 30 mins in presence of NADPH by LC-MS/MS analysis; assay type: ADME, Microsome
Cytochrome P450 2C8, sequence (P10632 whole entry): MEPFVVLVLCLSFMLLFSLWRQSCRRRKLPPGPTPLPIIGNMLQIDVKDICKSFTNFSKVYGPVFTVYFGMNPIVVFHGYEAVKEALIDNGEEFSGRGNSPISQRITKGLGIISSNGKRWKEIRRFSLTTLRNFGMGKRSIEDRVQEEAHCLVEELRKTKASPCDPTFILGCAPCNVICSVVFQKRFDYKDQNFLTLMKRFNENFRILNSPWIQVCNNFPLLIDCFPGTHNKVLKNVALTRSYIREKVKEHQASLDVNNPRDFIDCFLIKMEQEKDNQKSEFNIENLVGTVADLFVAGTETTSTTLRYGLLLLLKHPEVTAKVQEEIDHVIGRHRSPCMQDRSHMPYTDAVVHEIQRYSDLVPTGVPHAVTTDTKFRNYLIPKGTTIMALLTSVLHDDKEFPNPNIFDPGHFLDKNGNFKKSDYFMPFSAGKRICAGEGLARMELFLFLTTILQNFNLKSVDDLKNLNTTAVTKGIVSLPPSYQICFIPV

[19] = Genotoxicity in Salmonella typhimurium by non-GLP bacterial mutagenicity Ames test; assay type: toxicity; conditions: salmonella enterica subsp. enterica serovar typhimurium
[20] = Oral bioavailability in Sprague-Dawley rat at 10 mg/kg measured upto 24 hrs by LC-MS analysis; assay type: ADME, organism-based; conditions: in vivo
Summary of the method: (§3)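 Male Sprague-Dawley rats, two per route, single dose. IV: 1 mg/kg given as 1 mL/kg of a nominal 1 mg/mL formulation in vehicle. PO: 10 mg/kg given as 5 mL/kg of a 2 mg/mL formulation. PK parameters from noncompartmental analysis. Clearance expressed relative to rat liver blood flow of 80 mL/min/kg.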

[21] = Thermodynamic solubility of the compound in FaSSIF at 1 mg/ml at pH 6.5 using crystalline form of sample measured after 4 hrs; assay type: physicochemical; conditions: simulated gi fluid, pH 6.5, 4 h; summary of the method: as §2
[22] = target: Tryptase (Homo sapiens, UniProt Q9BZJ3+Q15661+Q9NRR2); assay: Inhibition of human tryptase preincubated for 5 mins followed by substrate addition by fluorometer analysis; assay type: protein assay
Summary of the method: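 Human proteases, typically purified from plasma, preincubated with compound for 5 min. A protease-specific fluorogenic substrate was then added and cleavage followed kinetically on a fluorometer. IC50 from a four-parameter logistic fit to the normalized rate of fluorescence increase.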

[23] = target: Prothrombin (Homo sapiens, UniProt P00734); assay: Inhibition of human thrombin preincubated for 5 mins followed by substrate addition by fluorometer analysis; summary of the method: as §1
[24] = target: Cathepsin D (Homo sapiens, UniProt P07339); assay: Inhibition of human Cathepsin D preincubated for 5 mins followed by substrate addition by fluorometer analysis
[25] = Clearance in Sprague-Dawley rat assessed as liver blood flow at 1 mg/kg, iv measured upto 24 hrs by LC-MS analysis; assay type: ADME, organism-based; conditions: in vivo; summary of the method: as §3

Cathepsin G, sequence (P08311 whole entry): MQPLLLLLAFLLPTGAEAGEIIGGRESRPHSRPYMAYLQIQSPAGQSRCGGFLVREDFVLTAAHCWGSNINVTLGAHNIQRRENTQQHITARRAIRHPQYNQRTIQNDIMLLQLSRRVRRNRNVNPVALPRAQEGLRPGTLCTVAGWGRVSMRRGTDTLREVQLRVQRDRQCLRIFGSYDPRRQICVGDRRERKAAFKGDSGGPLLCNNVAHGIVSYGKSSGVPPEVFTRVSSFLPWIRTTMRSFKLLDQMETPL

## COCc1nn(Cc2ccc(Cn3ccccc3=O)cc2)cc1C(=O)NCc1nccc(OC)c1F [SEBETRALSTAT]
[1]
  Papp: 9 10^-6 cm/s
[2]
  IC50: > 10 µM
[3]
  IC50: > 25 µM
[4]
  IC50: > 25 µM
[5]
  IC50: > 40 µM
[6]
  IC50: > 40 µM
[7]
  IC50: > 25 µM
[8]
  IC50: > 25 µM
[9]
  Therm_solubility: 220 µg/mL
[10]
  IC50: > 25 µM
[11]
  microsomal intrinsic clearance: 14 µL/min
[12]
  IC50: > 25 µM
[13]
  t1/2: 1 h
[14]
  IC50: > 10 µM
[15]
  IC50: > 40 µM
[16]
  IC50: > 10 µM
[17]
  clearance: 10.9 mL/min/kg
[18]
  IC50: > 25 µM
[19]
  Activity: Non-Toxic
[20]
  F: 82%
[21]
  Therm_solubility: 110 µg/mL
[22]
  IC50: > 10 µM
[23]
  IC50: > 40 µM
[24]
  IC50: > 10 µM
[25]
  LBF: 26%
